ChEMBL document CHEMBL3994569, “Synthesis, anti-varicella-zoster virus and anti-cytomegalovirus activity of quinazoline-2,4-diones containing isoxazolidine and phosphonate substructures” (Eur J Med Chem, 2017)

Legend:
[1] = Cytotoxicity against HEL cells infected with Varicella-Zoster virus assessed as alteration in cell morphology by microscopic method; type: cell-based; conditions: human, HEL cells infected with Varicella-Zoster virus
Outline: (§1)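 In the HEL cultures used for the antiviral assays, cell morphology was examined microscopically across varying compound concentrations. MCC is the minimum concentration causing a microscopically detectable alteration of cell morphology.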

HMEC-1 = assay: Anti-proliferative activity against HMEC1 cells by coulter counter method; type: ADME, cell-based, Homo sapiens; conditions: Homo sapiens, HMEC-1
Outline: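 HMEC-1 cells at 300,000–500,000 cells/mL, mixed 1:1 by volume with serial dilutions of test compound, incubated at 37 °C. Cell number counted by Coulter counter.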

CCRF-CEM = assay: Anti-proliferative activity against human CEM cells measured after 72 hrs by coulter counter method; type: ADME, cell-based
Outline: (§2)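 Cells at 300,000–500,000 cells/mL, combined 1:1 by volume with compound dilutions, incubated at 37 °C: L1210 for two days, CEM for three days, HeLa for four days. Cells counted by Coulter counter.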

Human alphaherpesvirus 3 [2] = assay: Antiviral activity against thymidine kinase deficient Varicella-Zoster virus 07-1 infected in HEL cells assessed as reduction in virus plaque formation; type: functional, cell-based
Outline: (§3)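 Confluent HEL fibroblast cultures were infected with VZV at an input of 100 PFU and incubated with varying compound concentrations. Plaques were counted once plaque formation was complete in untreated infected controls.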

HeLa = assay: Anti-proliferative activity against human HeLa cells measured after 4 days by coulter counter method; type: ADME, cell-based; outline: as §2
Cytomegalovirus [3] = assay: Antiviral activity against Cytomegalovirus Davis infected in HEL cells assessed as reduction in virus plaque formation; type: functional, cell-based
Outline: (§4)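 Confluent HEL fibroblast cultures infected with 100 PFU of HCMV and kept with varying compound concentrations. Plaques scored once plaque formation was complete in untreated infected controls.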

Cytomegalovirus [4] = assay: Antiviral activity against Cytomegalovirus AD169 infected in HEL cells assessed as reduction in virus plaque formation; type: functional, cell-based; outline: as §4
[5] = Cytotoxicity against HEL cells infected with Cytomegalovirus assessed as alteration in cell morphology by microscopic method; type: cell-based; conditions: human, HEL cells infected with Cytomegalovirus; outline: as §1
L1210 = assay: Anti-proliferative activity against mouse L1210 cells measured after 48 hrs by coulter counter method; type: ADME, cell-based; outline: as §2
Human alphaherpesvirus 3 [6] = assay: Antiviral activity against thymidine kinase expressing Varicella-Zoster virus OKA infected in HEL cells assessed as reduction in virus plaque formation; type: functional, cell-based, strain Oka vaccine; outline: as §3
HEL [7] = assay: Cytotoxicity against HEL cells infected with Varicella-Zoster virus assessed as growth inhibition; type: cell-based; conditions: human, hel
HEL [8] = assay: Cytotoxicity against HEL cells infected with Cytomegalovirus assessed as growth inhibition; type: cell-based; conditions: human
[9] = Human alphaherpesvirus 3, 07-1, HEL
[10] = Human betaherpesvirus 5, Davis, HEL
[11] = Human betaherpesvirus 5, AD169, HEL
[12] = Human alphaherpesvirus 3, strain Oka vaccine, HEL

| SMILES | MCC [1] [µM] | IC50 (HMEC-1) [µM] | IC50 (CCRF-CEM; Homo sapiens, CCRF-CEM, 72 h) [µM] | EC50 (Human alphaherpesvirus 3 [2]; [9]) [µM] | IC50 (HeLa; Homo sapiens, HeLa, 96 h) [µM] | EC50 (Cytomegalovirus [3]; [10]) [µM] | EC50 (Cytomegalovirus [4]; [11]) [µM] | MCC [5] [µM] | IC50 (L1210; Mus musculus, L1210, 48 h) [µM] | EC50 (Human alphaherpesvirus 3 [6]; [12]) [µM] | CC50 (HEL [7]) [µM] | IC50 (CCRF-CEM; ccrf-cem) [µM] | EC50 (Human alphaherpesvirus 3 [2]) [µM] | CC50 (HEL [8]) [µM] | IC50 (HeLa; hela) [µM] | EC50 (Cytomegalovirus [3]) [µM] | EC50 (Cytomegalovirus [4]) [µM] | IC50 (L1210; l1210) [µM] | EC50 (Human alphaherpesvirus 3 [6]) [µM] |
| --- | --- | --- | --- | --- | --- | --- | --- | --- | --- | --- | --- | --- | --- | --- | --- | --- | --- | --- | --- |
| CCOP(=O)(OCC)C1CC(Cn2c(=O)n(Cc3ccccc3)c(=O)c3ccccc32)ON1C (mixture of isomers) | > 100 | 222 | 104 | > 100 | 95 | > 100 | > 100 | 100 | 146 | > 100 |  |  |  |  |  |  |  |  |  |
| CCOP(=O)(OCC)C1CC(Cn2c(=O)n(C(=O)c3ccc(F)cc3)c(=O)c3ccccc32)ON1Cc1ccccc1 (mixture of isomers) | 100 |  | 132 | 7.6 | > 250 | > 20 | > 20 | 20 | 105 | 7.4 | 12.3 |  |  |  |  |  |  |  |  |
| CCOP(=O)(OCC)C1CC(Cn2c(=O)n(Cc3ccc(F)cc3)c(=O)c3ccccc32)ON1C (mixture of isomers) | 100 | ≥ 250 | 173 | 25.2 | 158 | > 20 | > 20 | 100 | ≥ 250 | 35.5 |  |  |  |  |  |  |  |  |  |
| CCOP(=O)(OCC)C1CC(Cn2c(=O)n(C(=O)c3ccccc3F)c(=O)c3ccccc32)ON1Cc1ccccc1 (mixture of isomers) | 100 | > 250 | 158 | 20 | ≥ 250 | > 20 | > 20 | 100 | 155 | 16.7 | 21.4 |  |  |  |  |  |  |  |  |
| CCOP(=O)(OCC)C1CC(Cn2c(=O)n(C(=O)c3ccccc3F)c(=O)c3ccccc32)ON1C (mixture of isomers) | > 100 | > 250 |  | 25.6 | > 250 | 63.1 | > 100 | 100 | > 250 | 29 |  |  |  |  |  |  |  |  |  |
| CCOP(=O)(OCC)C1CC(Cn2c(=O)n(C(=O)c3cccc(F)c3)c(=O)c3ccccc32)ON1C (mixture of isomers) | > 100 |  |  | 21.4 | > 250 | > 100 | > 100 | 100 | > 250 | 7.8 | 30 |  |  |  |  |  |  |  |  |
| CCOP(=O)(OCC)C1CC(Cn2c(=O)n(C(=O)c3cccc(F)c3)c(=O)c3ccccc32)ON1Cc1ccccc1 (mixture of isomers) | 100 | > 250 | 166 | 8.5 |  | > 20 | > 20 | 100 | 185 | 6 | 19.3 |  |  |  |  |  |  |  |  |
| CCOP(=O)(OCC)C1CC(Cn2c(=O)n(Cc3cccc(F)c3)c(=O)c3ccccc32)ON1C (mixture of isomers) | ≥ 100 | 149 | 77 | 27.1 | 86 | 44.7 | > 20 | 100 | 118 | 7 | 36.8 |  |  |  |  |  |  |  |  |
| CCOP(=O)(OCC)C1CC(Cn2c(=O)n(Cc3ccccc3)c(=O)c3ccccc32)ON1Cc1ccccc1 (mixture of isomers; trans) |  |  |  |  |  |  |  |  |  |  |  | 15 | > 20 | 41.7 | 73 | 13.1 | ≥ 14.5 | 17 | > 20 |
| CCOP(=O)(OCC)[C@@H]1C[C@@H](Cn2c(=O)n(Cc3ccccc3F)c(=O)c3ccccc32)ON1Cc1ccccc1 (relative stereo) | 20 | 145 | 98 | > 20 | 79 | > 4 | > 20 | 20 | 68 | 4 |  |  |  |  |  |  |  |  |  |
| CCOP(=O)(OCC)[C@H]1C[C@@H](Cn2c(=O)n(C(=O)c3ccccc3)c(=O)c3ccccc32)ON1Cc1ccccc1 (relative stereo) | 100 | > 250 |  | 10.8 |  | > 20 | > 20 | 100 | 155 | 8.5 | 16.3 |  |  |  |  |  |  |  |  |
| CCOP(=O)(OCC)[C@@H]1C[C@@H](Cn2c(=O)n(Cc3ccccc3F)c(=O)c3ccccc32)ON1C (relative stereo) | 100 | 189 | 99 | > 20 | 74 | 100 | > 100 | 20 | 196 | > 20 |  |  |  |  |  |  |  |  |  |
